Source: ChEMBL document CHEMBL1921780, “Novel 3-nitro-1H-1,2,4-triazole-based aliphatic and aromatic amines as anti-chagasic agents” (J Med Chem, 2011)

Experiments:
[1] = Selectivity index, ratio of IC50 for rat L6 cells to IC50 for Leishmania donovani MHOM-ET-67/L82; type: toxicity, cell-based; settings: L6 cells versus Leishmania donovani MHOM-ET-67/L82, read-out: Ratio IC50
In short: (§1)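 Selectivity index is the L6 myoblast IC50 divided by the IC50 for each parasite. L. donovani was tested as axenic amastigotes. Both IC50s came from 96-well dose-response screens fitted by linear regression of sigmoidal curves.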

Leishmania donovani = experiment: Antileishmanial activity against Leishmania donovani MHOM-ET-67/L82 axenic amastigotes after 72 hrs by alamar blue assay; settings: MHOM-ET-67/L82, 72 h
Trypanosoma cruzi [2] = experiment: Ratio of benznidazole IC50 to compound IC50 for Trypanosoma cruzi Tulahuen C4 infected in rat L6 cells after 72 hrs by alamar blue assay; type: functional
L6 = experiment: Cytotoxicity against rat L6 cells after 72 hrs by alamar blue assay; type: cell-based; settings: L6, 72 h
In short: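 Run in 96-well plates with a compound dose series. T. cruzi was tested as amastigotes inside infected L6 rat skeletal myoblasts. Uninfected L6 cells were used for cytotoxicity. IC50 was obtained by linear regression from sigmoidal dose–inhibition curves.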

[3] = Dissociation constant, pKa of the compound; type: physicochemical
[4] = Selectivity index, ratio of IC50 for rat L6 cells to IC50 for Trypanosoma brucei rhodesiense STIB 900; type: toxicity, cell-based; settings: L6 cells versus Trypanosoma brucei rhodesiense STIB 900, read-out: Ratio IC50; in short: as §1
Trypanosoma cruzi [5] = experiment: Antitrypanosomal activity against amastigotes of Trypanosoma cruzi Tulahuen C4 infected in rat L6 cells after 72 hrs by alamar blue assay; settings: Tulahuen C4, L6, 72 h
[6] = Selectivity index, ratio of IC50 for rat L6 cells to IC50 for Trypanosoma cruzi Tulahuen C4; type: toxicity, cell-based; settings: L6 cells versus Trypanosoma cruzi Tulahuen C4, read-out: Ratio IC50; in short: as §1
[7] = test system: Trypanosoma brucei rhodesiense; experiment: Antitrypanosomal activity against blood stream form of Trypanosoma brucei rhodesiense STIB 900 […] after 72 hrs by alamar blue assay; type: functional, organism-based; settings: STIB 900, 72 h
Salmonella typhimurium = experiment: Induction of mutagenesis in Salmonella Typhimurium by Ames test; type: toxicity, organism-based; settings: salmonella enterica subsp. enterica serovar typhimurium
[8] = test system: Trypanosoma brucei brucei; experiment: Antitrypanosomal activity against blood-stream Trypanosoma brucei brucei after 3 days by alamar blue assay; type: functional, organism-based; settings: 72 h
In short: (§2)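 Bloodstream-form parasites seeded at 1 × 10^3 per ml in growth medium with a range of nitrotriazole or nifurtimox concentrations, no tetracycline. Incubated 3 days at 37 °C, then Alamar blue added for a further 16 h. IC50 taken from culture cell density.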

[9] = test system: Trypanosoma brucei brucei; experiment: Ratio of IC50 for blood-stream Trypanosoma brucei brucei expressing type 1 nitroreductase in the absence of tetracycline to IC50 for tetracycline-induced blood-stream Trypanosoma brucei brucei overexpressing type 1 nitroreductase; type: functional
In short: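 Each culture seeded at 1 × 10^3 per ml, given compound for 3 days at 37 °C, then Alamar blue added for 16 h. IC50 taken from cell density, and the ratio is uninduced over induced.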

[10] = test system: Trypanosoma brucei brucei; experiment: Antitrypanosomal activity against blood-stream Trypanosoma brucei brucei expressing type 1 nitroreductase after 3 days by alamar blue assay in absence of tetracycline; type: functional, organism-based; settings: 72 h; in short: as §2
[11] = test system: Trypanosoma brucei brucei; experiment: Antitrypanosomal activity against tetracycline-induced blood-stream Trypanosoma brucei brucei overexpressing type 1 nitroreductase after 3 days by alamar blue assay; type: functional, organism-based; settings: 72 h
In short: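 Bloodstream-form parasites carrying inducible TbNTR, with expression induced by tetracycline (1 μg/mL). Seeded at 1 × 10^3 per ml with a range of nitrotriazole or nifurtimox concentrations. Incubated 3 days at 37 °C, then Alamar blue added for 16 h. IC50 taken from cell density.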

Trypanosoma cruzi [12] = experiment: Antitrypanosomal activity against amastigote form of Trypanosoma cruzi Tulahuen C4 infected in rat L6 cells after 72 hrs by alamar blue assay; settings: Tulahuen C4, L6, 72 h

IC50 (Trypanosoma cruzi [12]) [µM]	SMILES	selectivity ratio [1]	IC50 (Leishmania donovani) [µM]	Ratio IC50 (Trypanosoma cruzi [2])	IC50 (L6) [µM]	pKa [3]	selectivity ratio [4]	IC50 (Trypanosoma cruzi [5]) [µM]	selectivity ratio [6]	IC50 [7] [µM]	Activity (Salmonella typhimurium)	IC50 [8] [µM]	Ratio IC50 [9]	IC50 [10] [µM]	IC50 [11] [µM]
–	Cl.O=[N+]([O-])c1ncn(CCCNc2ccnc3cc(Cl)ccc23)n1	3	45.8	2.2	143	7.31	463	0.607	236	0.309	Non-toxic	–	–	–	–
–	Cl.O=[N+]([O-])c1ncn(CCCNc2nc(-c3ccccc3)nc3ccccc23)n1	10	9.48	0.9	97	5.06	68	1.48	66	1.42	Non-toxic	2.63	64	4.48	0.07
–	Cl.O=[N+]([O-])c1ncn(CCCNCc2cc(C(F)(F)F)cc(C(F)(F)F)c2)n1	12	11.1	8	138	9.44	18	0.169	816	7.84	Non-toxic	7.83	14	11.1	0.76
1.35	O=C(Cn1ccnc1[N+](=O)[O-])NCc1ccccc1 [BENZNIDAZOLE]	–	–	1	–	–	–	–	–	–	–	–	–	–	–
–	Cl.Cl.O=[N+]([O-])c1ncn(CCCN2CCN(c3ccc(C(F)(F)F)cc3)CC2)n1	2	25.9	33.8	52.8	7.85	10	0.04	1320	5.33	–	2.3	13	2.63	0.21
